Rows were chosen to be rich in hits. Some 3.5% of all compounds tested hit in one or more screens of this group.
MrgX1 PAM: human MrgX1 positive allosteric modulation, primary screen; Q96LB2; MrgX1-HEK293, Fluo-4 calcium flux, FDSS; active compounds read high; B-score at 10 µM; hit rate 0.63% among 310,000; AID 588675;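 active means plate-corrected calcium response at least 3 library SD above typical, normal starting fluorescence, not activating the receptor alone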;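 further: compound read alongside a low EC10 to EC30 dose of BAM8-22 agonist; peak minus trough fluorescence over baseline measured at the second addition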
Target sequence (Q96LB2 whole entry, looked up): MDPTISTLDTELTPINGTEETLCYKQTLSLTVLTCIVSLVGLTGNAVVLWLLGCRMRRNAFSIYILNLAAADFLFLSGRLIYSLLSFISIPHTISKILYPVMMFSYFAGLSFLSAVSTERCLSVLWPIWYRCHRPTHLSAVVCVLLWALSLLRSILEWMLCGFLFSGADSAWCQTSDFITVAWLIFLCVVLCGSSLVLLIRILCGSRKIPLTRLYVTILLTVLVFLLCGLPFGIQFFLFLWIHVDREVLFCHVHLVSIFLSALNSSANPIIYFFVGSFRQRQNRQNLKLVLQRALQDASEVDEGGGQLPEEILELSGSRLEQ
RGS4 inh: inhibitors of human RGS4; P49798; HEK293 M3R/RGS4 inducible, Fluo-4 calcium flux; active compounds read high; triggered by carbachol at its EC20; B-score at 10 µM; hit rate 0.45% among 310,000;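 active means B-score, a plate-corrected calcium signal, over three deviations above library mean, with baseline fluorescence within five deviations of library mean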;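 further: RGS4 expression induced by doxycycline in cells with stable M3 receptor; B-score is computed from the integrated fluorescence ratio over baseline after carbachol; higher B-score means a larger calcium signal and so more RGS4 inhibition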
Target sequence (P49798 whole entry, looked up): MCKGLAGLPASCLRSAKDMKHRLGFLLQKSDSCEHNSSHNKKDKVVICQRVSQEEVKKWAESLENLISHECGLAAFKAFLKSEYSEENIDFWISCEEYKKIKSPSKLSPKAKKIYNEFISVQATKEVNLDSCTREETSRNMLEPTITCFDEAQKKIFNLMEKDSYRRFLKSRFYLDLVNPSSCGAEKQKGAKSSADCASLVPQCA
RGS4 pot: RGS4 potentiation or activation; AID 463111; B-score at 10 µM; hit rate 0.92% among 310,000; HEK293 M3R/inducible RGS4, carbachol calcium flux Fluo4; active compounds read low;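 active means B-score of the integrated calcium signal more than 4 SD below the library mean, with starting fluorescence not abnormally high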;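 further: negative B-score means reduced calcium response which marks RGS4 activation or potentiation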
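Detection: kinetic calcium fluorescence imaging with Fluo4-AM dye, 2 µM / Material: HEK293 cells with stable M3R and inducible RGS4 / Schedule: recording 10 s baseline at 1 Hz, 100 s post-agonist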
MrgX1 antag: antagonists of human MrgX1 receptor | hit rate 1.3% among 310,000 | B-score at 10 µM | Q96LB2 | MRGX1-HEK293 calcium flux, Fluo-4, BAM8-22 antagonism; active compounds read low;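 active means calcium-response B-score plate-corrected more than 3 library SD below zero, starting fluorescence within 5 deviations, no agonist response on first addition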;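 further: peak minus trough fluorescence over baseline after final BAM8-22 challenge near maximal dose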
MrgX1 ag: human MrgX1 receptor agonism, primary screen; Q96LB2; MrgX1-HEK293 cells, Fluo-4 calcium fluorescence, agonist mode; active compounds read high; B-score at 10 µM; hit rate 0.44% among 310,000;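 active means calcium response B-score plate-corrected fluorescence ratio at least 3 library SD, with starting fluorescence B-score inside 5 SD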
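System – MrgX1-expressing HEK293 cells · Incubation – cells plated overnight, dye loaded 0.5 h 37 °C, 0.5 h room temperature · Technique – kinetic Fluo-4 NW fluorescence of intracellular calcium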
* marks the source's active call; other numbers are inactive results; i = inactive.

SMILES	MrgX1 PAM	RGS4 inh	RGS4 pot	MrgX1 antag	MrgX1 ag
N#Cc1c(NC(=O)c2ccc(Cn3cc(Br)cn3)o2)sc2c1CCCCC2	i	i	i	i	i
O=C(c1c(F)cccc1F)N1CCCC(c2nc(-c3ccc(F)cc3)no2)C1 (configuration not stated)	i	i	i	i	i
CN(C)c1ccc(/C=C(\NC(=O)c2ccccc2)C(=O)NCc2ccncc2)cc1	i	i	i	i	i
Cc1ccc(S(=O)(=O)N2CCC(C(=O)N/N=C/c3cccnc3)CC2)cc1	i	i	i	-5.22*	i
O=C(CCC1CCCCC1)NCCN1C2=NC[C@H](Cc3ccccc3)N2C[C@H]1Cc1ccc(O)cc1	i	i	-7.96*	i	i
CCn1cc(C(=O)N(C)CC(OC)OC)c(=O)c2cc(S(=O)(=O)N3CCOCC3)ccc21	i	i	i	i	i
CC1CC(C)CN(CCCNC(=O)c2ccc3c(c2)N(Cc2ccccc2)C(=O)c2ccccc2S3=O)C1 (configuration not stated)	i	i	-7.25*	i	i
CCn1cc([N+](=O)[O-])c(C(=O)N2N=C(c3ccc4ccccc4c3)CC2c2cc(Br)ccc2O)n1 (configuration not stated)	i	i	i	i	i
COc1ccc(/C=N/NC(=O)CN(Cc2ccccc2)S(=O)(=O)c2ccc3c(c2)OCCO3)cc1	i	i	i	-6.19*	i
O=C(CN(Cc1ccccc1)S(=O)(=O)c1ccc2c(c1)OCCO2)N/N=C/c1ccc(F)cc1	i	i	i	i	i
CCN(CC)CCNC(=O)C1c2cc(OC)c(OC)cc2C(=O)N(C)C1c1cccs1 (configuration not stated)	i	i	i	i	i
CCOc1cc(/C=C2/NC(=O)N(CC(=O)Nc3cccc(C)c3)C2=O)ccc1O	i	i	i	i	i
O=C(OC(C(=O)NCC1CCCO1)c1ccccn1)c1cccs1 (configuration not stated)	i	i	i	i	i
Cc1ccccc1-c1nc(CS(=O)CC(=O)NCc2ccccc2)c(C)o1 (configuration not stated)	i	i	i	i	i
O=C(NC(=S)NCCC1=CCCCC1)c1ccccc1Br	i	i	-7.29*	i	i
O=C(CSC1=NCCS1)c1ccc(Cl)cc1	i	i	i	i	i
CCCCN(C(=O)CSc1nnnn1C)c1c(N)n(Cc2ccccc2)c(=O)[nH]c1=O	i	i	i	i	i
CNC(=O)c1cc2cc(OC)ccc2n1CCN(Cc1ccccc1)Cc1ccccc1	i	i	i	-7.79*	i
Cc1c(CCC(=O)NCCCn2ccnc2)c(=O)oc2cc3occ(C(C)(C)C)c3cc12	i	i	-7.32*	i	i
COC(=O)c1ccc2c(c1)C(C)(C)C(/C=C/c1ccccc1O)=[N+]2C	i	i	-7.25*	i	i
COc1cc(-c2nc(CN(C)C(C)c3ccncn3)c(C)o2)ccc1F (configuration not stated)	i	i	i	i	i
COC(=O)c1cc2occc2n1Cc1nc(-c2ccc(Cl)cc2)oc1C	i	i	-7.16*	i	i
Cc1cc(C)c2nc(N3CCC(C(=O)NCCCN4CC(C)CC(C)C4)CC3)sc2c1 (configuration not stated)	i	i	-10.1*	i	i
CC(CN1CCCCC1)C(=O)NNC(=O)C12CC3CC(CC(C3)C1)C2 (configuration not stated)	7.64*	i	i	i	i
CCOc1cc(/C=C2/NC(=O)N(CC(=O)Nc3cccc(C)c3)C2=O)ccc1OC	i	i	i	-7.06*	i
SMILES	MrgX1 PAM	RGS4 inh	RGS4 pot	MrgX1 antag	MrgX1 ag
O=C1CCCN1CCCNc1ccc2nnc(CCC(=O)N3CCN(c4ccccc4)CC3)n2n1	i	i	i	i	i
CC1CCN(Cc2ccc(NC(=O)C3CCN(c4nnc(-n5cccc5)s4)CC3)cc2)CC1	i	i	-8.21*	i	i
COc1ccc(-n2nc(C(=O)N3CCCCC3)c(C)c(C#N)c2=O)cc1	i	i	i	-5.83*	i
CCOC(=O)C1(Cc2cccc(Cl)c2)CCCN(C(=O)CN2C(=O)CSC2=O)C1 (configuration not stated)	i	i	i	i	i
COc1ccc(-c2nnn(CC(=O)Nc3sc4c(c3C#N)CCCC4)n2)cc1	i	i	i	i	i
CS(=O)(=O)Oc1ccc2c(c1)O/C(=C\c1cccnc1)C2=O	i	i	i	i	i
Cc1ccc(C(=O)C(C)OC(=O)c2ccccc2[N+](=O)[O-])cc1 (configuration not stated)	i	i	i	i	i
CC(=O)Nc1ccc(S(=O)(=O)NCC2CCC(C(=O)N3CCCCC3)CC2)cc1 (configuration not stated)	i	i	i	i	i
CC1=CC(=O)c2ccccc2C1=O	i	i	i	i	i
Cc1ccccc1CN1CCN(C(=O)c2cc(-c3ccncc3)nc3ccccc23)CC1	i	i	-7.09*	i	i
Cc1nn(-c2ccccc2)c(C)c1-c1cc(C(=O)N/N=C/c2ccc(O)cc2)[nH]n1	i	i	-7.12*	i	i
C=C(C)CNC(=S)N/N=C(\C)c1ccc(Cl)s1	i	i	i	-6.07*	i
O=C(Nc1ccc(C(=O)O)cc1)/C(=C\C=C\c1ccccc1)NC(=O)c1cccc(Br)c1	i	i	i	i	i
c1ccc(CNc2cncnc2)cc1	i	i	i	i	i
COC(=O)C1CCN(C(=O)COC(=O)CSc2ccc(C(N)=O)cc2[N+](=O)[O-])CC1	i	i	i	-6.36*	i
CCOC(=O)c1ccc(NC(=S)Nc2ccc3[nH]c(=O)[nH]c3c2)cc1	i	i	i	i	i
CC(=O)Nc1ccc(NC(=O)C(C)OC(=O)c2ccc3[nH]c(C)c(C)c3c2)cc1 (configuration not stated)	i	i	i	i	i
C=CCSC1=C(C#N)C2(CCCCC2)C(C#N)C(=O)N1 (configuration not stated)	i	i	i	-7.73*	i
CC(=O)OCC1=C(C(=O)O)N2C(=O)C(NC(=O)c3ccc(F)cc3)C2SC1 (configuration not stated)	i	i	i	i	i
CCOc1ccc(N=C2C(=O)N(CN3CCOCC3)c3ccccc32)cc1	i	i	i	i	33.1*
CCOC(=O)C1=C(C)N=c2s/c(=C\c3ccc(OC(C)=O)cc3)c(=O)n2C1/C=C/c1ccccc1 (configuration not stated)	i	i	-10.6*	i	i
O=C(/C=C/c1ccccc1)c1cc(Br)ccc(=O)c1O	11.4*	i	i	i	i

From PubChem BioAssay
